Assay [1] concerns the target T1, Alpha-2B adrenergic receptor (Homo sapiens, UniProt P18089).
T1 sequence (P18089 whole entry): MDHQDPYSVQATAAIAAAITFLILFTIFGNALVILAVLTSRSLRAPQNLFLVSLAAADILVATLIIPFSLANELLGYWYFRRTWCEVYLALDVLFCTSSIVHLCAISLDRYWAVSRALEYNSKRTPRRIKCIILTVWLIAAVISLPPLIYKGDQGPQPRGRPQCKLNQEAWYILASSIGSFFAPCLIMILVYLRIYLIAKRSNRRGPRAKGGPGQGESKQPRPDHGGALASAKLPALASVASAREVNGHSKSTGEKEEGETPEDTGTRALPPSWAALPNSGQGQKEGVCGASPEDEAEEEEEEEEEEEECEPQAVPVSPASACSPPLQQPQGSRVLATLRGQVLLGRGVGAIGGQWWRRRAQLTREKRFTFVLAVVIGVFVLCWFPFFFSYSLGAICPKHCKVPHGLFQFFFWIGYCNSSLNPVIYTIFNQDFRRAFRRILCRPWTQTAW
The assay is described as follows: In vitro binding affinity towards human alpha-2B adrenergic receptor using [3H]rauwolscine.

Assay [2] has as its target T2, Alpha-2C adrenergic receptor (Homo sapiens, UniProt P18825).
T2 sequence (P18825 whole entry): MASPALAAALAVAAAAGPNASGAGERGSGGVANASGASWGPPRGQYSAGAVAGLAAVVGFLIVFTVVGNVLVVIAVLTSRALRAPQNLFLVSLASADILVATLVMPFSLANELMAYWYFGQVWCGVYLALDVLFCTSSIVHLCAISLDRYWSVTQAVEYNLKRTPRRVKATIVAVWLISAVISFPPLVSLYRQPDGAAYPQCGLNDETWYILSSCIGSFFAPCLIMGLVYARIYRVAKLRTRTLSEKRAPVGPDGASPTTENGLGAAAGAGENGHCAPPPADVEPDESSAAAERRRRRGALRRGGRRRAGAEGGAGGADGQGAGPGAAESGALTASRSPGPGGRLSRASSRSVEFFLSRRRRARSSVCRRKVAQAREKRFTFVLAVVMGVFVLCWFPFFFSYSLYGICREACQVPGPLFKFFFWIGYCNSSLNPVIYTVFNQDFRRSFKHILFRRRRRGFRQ
The assay is described as follows: In vitro binding affinity towards human adrenergic alpha-2C adrenergic receptor using [3H]rauwolscine.

Assay [3] addresses Sodium-dependent serotonin transporter (Rattus norvegicus) (UniProt P31652). The assay is described as follows: In vivo effective dose required to inhibit p-chloroamphetamine induced excitation in rats upon subcutaneous administration. The assay is classed as functional, organism-based. The method in brief:
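Overnight-starved male Wistar rats (200–250 g) given test compound or solvent sc 1 h before p-chloroamphetamine (5 mg/10 mL/kg, sc). Excitation scored over a 15-min interval starting 45 min after pCA. A score <2 was the all-or-nothing criterion for inhibition (1.0% false positives, n>200). ED50 in mg/kg.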

Assay [4] deals with Adrenergic receptor alpha-2 (Rattus norvegicus) (UniProt P22086+P19328+P22909). The assay is described as follows: In vivo effective dose required to inhibit xylazine-induced loss of righting in rats upon subcutaneous administration. The assay is classed as functional, organism-based.
The target in assay [5] is T3, Alpha-2A adrenergic receptor (Homo sapiens, UniProt P08913).
T3 sequence (P08913 whole entry): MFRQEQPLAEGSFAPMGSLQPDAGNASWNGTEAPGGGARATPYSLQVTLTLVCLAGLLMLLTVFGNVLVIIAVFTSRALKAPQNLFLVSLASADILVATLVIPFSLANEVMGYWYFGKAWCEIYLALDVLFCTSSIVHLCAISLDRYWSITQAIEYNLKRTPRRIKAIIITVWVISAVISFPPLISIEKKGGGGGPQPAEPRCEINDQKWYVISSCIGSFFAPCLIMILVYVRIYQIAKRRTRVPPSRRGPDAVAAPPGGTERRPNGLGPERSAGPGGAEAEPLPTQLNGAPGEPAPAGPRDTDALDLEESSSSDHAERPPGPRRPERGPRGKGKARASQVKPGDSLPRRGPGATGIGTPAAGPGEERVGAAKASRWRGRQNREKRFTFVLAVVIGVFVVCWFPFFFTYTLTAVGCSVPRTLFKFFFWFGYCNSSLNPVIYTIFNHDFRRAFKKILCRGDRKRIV
The assay is described as follows: In vitro binding affinity towards human alpha-2A adrenergic receptor using [3H]rauwolscine.

Sodium-dependent serotonin transporter (Rattus norvegicus), sequence (P31652 whole entry): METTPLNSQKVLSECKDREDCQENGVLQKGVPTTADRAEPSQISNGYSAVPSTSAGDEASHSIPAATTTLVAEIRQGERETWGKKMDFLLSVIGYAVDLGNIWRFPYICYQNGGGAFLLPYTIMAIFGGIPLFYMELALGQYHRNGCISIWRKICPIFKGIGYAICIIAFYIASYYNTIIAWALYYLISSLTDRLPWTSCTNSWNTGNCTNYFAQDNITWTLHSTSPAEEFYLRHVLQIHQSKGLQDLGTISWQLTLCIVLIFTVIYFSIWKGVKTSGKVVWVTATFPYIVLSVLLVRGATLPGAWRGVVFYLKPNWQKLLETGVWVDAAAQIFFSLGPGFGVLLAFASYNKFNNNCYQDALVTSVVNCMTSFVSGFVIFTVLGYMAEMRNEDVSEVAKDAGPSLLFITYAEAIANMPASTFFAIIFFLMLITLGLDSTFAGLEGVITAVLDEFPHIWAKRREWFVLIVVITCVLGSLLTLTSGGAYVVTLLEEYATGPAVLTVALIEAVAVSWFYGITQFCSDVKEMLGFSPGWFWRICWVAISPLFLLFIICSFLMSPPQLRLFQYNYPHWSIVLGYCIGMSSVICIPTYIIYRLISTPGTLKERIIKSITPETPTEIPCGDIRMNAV

By Ki is commonly meant a dissociation constant, usually derived from enzyme kinetics or from competition with a known ligand. High values mean a looser hold on the target, low ones a stronger hold on the target. The ED50 is the dose at which the effect has come halfway, by size or by number of responders. A higher ED50 goes with a need for a large dose. On to `COc1cccc2c1CCC[C@H]2CN(C)CCc1ccc2ccoc2c1`, for which the values for the Ki in assay [1] and in assay [2] were 0.011 µM and 0.0021 µM, respectively. For the same molecule, the ED50 in assay [3] was 10 mg/kg; in assay [4] it was greater than 10 mg/kg.

In the case of `COc1cc2c(cc1OC)C1=NOC(CN3CCN(CC4=Cc5ccccc5C4)CC3)C1CO2` (stereo not given), the Ki in assay [1] worked out at 0.315 µM; in assay [5] it was 0.022 µM; in assay [2], 0.0047 µM. The results for the ED50 in assay [3] and in assay [4] were 0.32 mg/kg and 10 mg/kg, respectively.

On to `COc1cc2c(cc1OC)C1=NOC(CN3CCN(C/C=C(\C)c4ccccc4)CC3)C1CO2` (stereo not given), for which the results for the Ki in assay [1] and in assay [2] were 0.031 µM and 0.0006 µM, respectively. The figures for the ED50 in assay [3] and in assay [4] were 0.2 mg/kg and 2.5 mg/kg, respectively.

In the case of `COc1cc2c(cc1OC)C1=NOC(CN3CCN(Cc4cc5ccccc5s4)CC3)C1CO2` (stereo not given), the figures for the Ki in assay [1], in assay [5] and in assay [2] were greater than 1 µM, 0.098 µM and 0.089 µM, respectively. Further, the ED50 was 2.5 mg/kg in assay [3] and greater than 10 mg/kg in assay [4].

Regarding `COc1cc2c(cc1OC)C1=NOC(CN3CCN(CCc4ccccc4)CC3)C1CO2` (stereo not given), the Ki in assay [1] is greater than 1 µM; in assay [5], 0.234 µM; in assay [2], 0.089 µM. In addition, the values for the ED50 in assay [3] and in assay [4] were 10 mg/kg and greater than 10 mg/kg, respectively.

For the molecule `COc1cc2c(cc1OC)C1=NOC(CN3CCN(Cc4ccccc4)CC3)C1CO2` (stereo not given), the values for the Ki in assay [1], in assay [5] and in assay [2] were 0.995 µM, 0.186 µM and 0.089 µM, respectively. Further, the figures for the ED50 in assay [3] and in assay [4] were 8 mg/kg and greater than 10 mg/kg, respectively.

For `COc1cc2c(cc1OC)C1=NOC(CN3CCN(Cc4csc5ccccc45)CC3)C1CO2` (stereo not given), the Ki in assay [1] was found to be 0.37 µM; in assay [5] it was 0.066 µM; in assay [2] it was 0.013 µM.

With `COc1cc2c(cc1OC)C1=NOC(CN3CCN(CCCc4ccccc4)CC3)C1CO2` (stereo not given), the Ki in assay [1] amounted to 0.042 µM; in assay [5], 0.026 µM; in assay [2], 0.0019 µM. Also, the values for the median effective dose (ED50) in assay [3] and in assay [4] were 5 mg/kg and 2.5 mg/kg, respectively.

For `COc1cc2c(cc1OC)C1=NOC(CN3CCN(CCC(=O)c4ccccc4)CC3)C1CO2` (stereo not given), the inhibitory constant (Ki) was determined as 0.012 µM in assay [5] and 0.0053 µM in assay [2].

Take `COc1cc2c(cc1OC)C1=NOC(CN3CCN(Cc4cnc5ccccc5c4)CC3)C1CO2` (stereo not given): the Ki is greater than 1 µM in assay [1], 0.034 µM in assay [5] and 0.03 µM in assay [2]. Further, the ED50 in assay [3] and in assay [4] was 5 mg/kg throughout.

For the molecule `COc1ccc2c(c1)OCC1C2=NOC1CN1CCN(C/C=C/c2ccccc2)CC1` (stereo not given), the Ki in assay [1] is 0.016 µM; in assay [2], 0.0019 µM. Also, the ED50 in assay [3] was 1.4 mg/kg; in assay [4], 2 mg/kg.

On to `Fc1ccc2c(c1)CC(CC1CN=CN1)C2` (stereo not given), for which the Ki was 0.023 µM in assay [1] and 0.019 µM in assay [2]. Moreover, the ED50 in assay [3] turned out to be 2 mg/kg; in assay [4], 2.7 mg/kg.

For the molecule `COc1cc2c(cc1OC)C1=NOC(CN3CCN(Cc4cccc5ccccc45)CC3)C1CO2` (stereo not given), the Ki in assay [1] is greater than 1 µM; in assay [5], 0.234 µM; in assay [2], 0.089 µM. In addition, the results for the ED50 in assay [3] and in assay [4] were 3.2 mg/kg and greater than 10 mg/kg, respectively.

As to `C(=C\c1ccccc1)/CN1CCN(CC2ON=C3c4ccccc4OCC32)CC1` (stereo not given), the Ki was 0.002 µM in assay [1] and 0.0017 µM in assay [2]. Further, the values for the ED50 in assay [3] and in assay [4] were 5 mg/kg and 2 mg/kg, respectively.

Take `COc1ccc2c(c1)C1=NOC(CN3CCN(C/C=C/c4ccccc4)CC3)C1CO2` (stereo not given): the values for the Ki in assay [1], in assay [5] and in assay [2] were 0.012 µM, 0.0008 µM and 0.0023 µM, respectively. The ED50 in assay [3] came out at 5 mg/kg; in assay [4], 2.5 mg/kg.

With `COc1cc2c(cc1OC)C1=NOC(CN3CCN(Cc4ccc5ncccc5c4)CC3)C1CO2` (stereo not given), the inhibitory constant (Ki) in assay [1] came to 0.721 µM; in assay [5], 0.117 µM; in assay [2], 0.036 µM. Besides, the values for the ED50 in assay [3] and in assay [4] were 0.63 mg/kg and 5 mg/kg, respectively.

The values are drawn from ChEMBL document CHEMBL1136157, “Synthesis of 3a,4-dihydro-3H-[1]benzopyrano[4,3-c]isoxazoles, displaying combined 5-HT uptake inhibiting and alpha(2)-adrenoceptor antagonistic activities: a novel series of potential antidepressants” (Bioorg Med Chem Lett, 2003).
